Laboratory results as given in ChEMBL document CHEMBL1914441, “Discovery and optimization of a biphenylacetic acid series of prostaglandin D2 receptor DP2 antagonists with efficacy in a murine model of allergic rhinitis” (Bioorg Med Chem Lett, 2011).
Activity calls are given as the source filed them. No cut-off for these calls is given here.

Experiments:
[1] = target: T1, Prostaglandin D2 receptor 2 (Homo sapiens, UniProt Q9Y5Y4); assay: Displacement of [3H]-PGD2 from human prostanoid DP2 receptor expressed in human 293T cells by liquid scintillation counting; type: cell-based
T1 sequence (Q9Y5Y4 whole entry): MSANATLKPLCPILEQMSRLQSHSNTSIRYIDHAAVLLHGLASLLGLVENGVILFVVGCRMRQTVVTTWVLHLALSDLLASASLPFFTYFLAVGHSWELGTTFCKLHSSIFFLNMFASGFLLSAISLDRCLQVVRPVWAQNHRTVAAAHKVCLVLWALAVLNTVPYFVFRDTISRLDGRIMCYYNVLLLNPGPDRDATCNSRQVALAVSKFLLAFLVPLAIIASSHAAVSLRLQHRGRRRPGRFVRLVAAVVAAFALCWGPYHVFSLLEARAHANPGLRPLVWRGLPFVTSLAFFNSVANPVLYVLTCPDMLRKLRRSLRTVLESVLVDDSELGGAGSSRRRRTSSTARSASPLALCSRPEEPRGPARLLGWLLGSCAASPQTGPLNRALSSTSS
Outline: (§1)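 Membranes from 293 cells stably expressing human DP2 were incubated with [³H]-PGD₂ across increasing compound concentrations. Membranes were harvested and washed, and bound radioactivity was counted. The IC50 is the concentration giving 50% inhibition of [³H]-PGD₂ binding. The assay was run without and with 0.2% human serum albumin to gauge protein shift. Mean of at least three experiments.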

[2] = target: T1, Prostaglandin D2 receptor 2; assay: Displacement of [3H]-PGD2 from human prostanoid DP2 receptor expressed in human 293T cells by liquid scintillation counting in presence of 0.2 % human serum albumin; type: cell-based; outline: as §1
hERG (KCNH2) = hERG (KCNH2) (Homo sapiens, UniProt Q12809); assay: Inhibition of human ERG at 10 uM by patch clamp assay
Outline: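 hERG inhibition was measured by patch clamp, performed by an external contract laboratory.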

Cytochrome P450 2D6 = Cytochrome P450 2D6 (Homo sapiens, UniProt P10635); assay: Inhibition of human CYP2D6; type: ADME
Cytochrome P450 3A4 = Cytochrome P450 3A4 (Homo sapiens, UniProt P08684); assay: Inhibition of human CYP3A4; type: ADME
Cytochrome P450 2C9 = Cytochrome P450 2C9 (Homo sapiens, UniProt P11712); assay: Inhibition of human CYP2C9; type: ADME
Thromboxane A2 receptor = target: T2, Thromboxane A2 receptor (Homo sapiens, UniProt P21731); assay: Displacement of [3H]-SQ-29,548 from human TP receptor expressed in human platelet membranes; type: cell membranes
T2 sequence (P21731 whole entry): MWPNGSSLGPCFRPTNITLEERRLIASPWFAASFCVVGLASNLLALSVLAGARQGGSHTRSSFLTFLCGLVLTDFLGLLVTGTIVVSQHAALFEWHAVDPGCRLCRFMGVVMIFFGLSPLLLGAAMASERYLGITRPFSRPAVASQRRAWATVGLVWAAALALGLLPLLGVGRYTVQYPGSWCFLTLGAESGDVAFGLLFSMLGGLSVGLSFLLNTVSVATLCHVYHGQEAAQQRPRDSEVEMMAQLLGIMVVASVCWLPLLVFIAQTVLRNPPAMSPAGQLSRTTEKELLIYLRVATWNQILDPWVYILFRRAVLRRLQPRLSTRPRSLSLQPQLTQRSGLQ
Outline: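 TP binding was measured with human platelet membranes and ³H-SQ-29,548 as radioligand.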

[3] = target: T3, Prostaglandin D2 receptor (Homo sapiens, UniProt Q13258); assay: Displacement of [3H]-PGD2 from human DP1 receptor expressed in human platelet membranes; type: cell membranes
T3 sequence (Q13258 whole entry): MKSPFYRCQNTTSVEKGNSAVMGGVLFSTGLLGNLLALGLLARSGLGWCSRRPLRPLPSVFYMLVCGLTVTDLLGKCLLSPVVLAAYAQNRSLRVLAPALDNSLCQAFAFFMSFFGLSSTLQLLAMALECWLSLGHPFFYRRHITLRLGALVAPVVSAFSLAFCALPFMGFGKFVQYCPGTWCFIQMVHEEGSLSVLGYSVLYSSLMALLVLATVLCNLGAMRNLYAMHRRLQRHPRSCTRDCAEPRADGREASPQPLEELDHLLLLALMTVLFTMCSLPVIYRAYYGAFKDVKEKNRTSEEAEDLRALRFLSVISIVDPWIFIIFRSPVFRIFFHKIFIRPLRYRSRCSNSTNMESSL

[4] = Oral bioavailability in rat at 10 mg/kg; conditions: in vivo
Prostacyclin receptor = Prostacyclin receptor (Homo sapiens, UniProt P43119); assay: Displacement of [3H]-iloprost from human prostanoid IP receptor expressed in human 293T cells membranes; type: cell membranes
Outline: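 IP binding was measured with membranes from hIP/293 cells and ³H-iloprost as radioligand.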

[5] = Half life in dog at 2 mg/kg, iv and 5 mg/kg, po; type: ADME, organism-based, Canis lupus familiaris; conditions: in vivo
Outline: (§2)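 Dog dosing used the sodium salt, given IV at 2 mpk in saline and PO at 5 mpk in 0.5% Methocel.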

Mus musculus = assay: Antiallergic effect in ovalbumin-sensitized BALB/c mouse allergic rhinitis model assessed as reduction in sneezing symptoms at 10 mg/kg, po administered 1 hr prior to OVA challenge on days 31 and 32 measured for 8 mins immediately after OVA challenge on day 32; type: functional, organism-based; parameters: dose 10 mg/kg
Outline: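 Female BALB/c mice sensitized with intraperitoneal OVA (10 µg in Alum) on days 0 and 7, then given nasal OVA challenge. Compound or water vehicle was dosed orally 1 h before challenge on days 31 and 32 only. Sneezing was counted over an 8 min session immediately after the day 32 challenge. n = 4–10 mice per group, means ± SEM, Dunnett's test after ANOVA versus vehicle.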

[6] = Oral bioavailability in dog at 5 mg/kg; type: ADME, organism-based, Canis lupus familiaris; conditions: in vivo; outline: as §2
[7] = Half life in rat at 2 mg/kg, iv; type: ADME, organism-based; parameters: dose 2 mg/kg, route intravenous; conditions: in vivo
Outline: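 Rat dosing used the sodium salt, given IV at 2 mpk in water.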

Chain of hERG (KCNH2) (Q12809 whole entry): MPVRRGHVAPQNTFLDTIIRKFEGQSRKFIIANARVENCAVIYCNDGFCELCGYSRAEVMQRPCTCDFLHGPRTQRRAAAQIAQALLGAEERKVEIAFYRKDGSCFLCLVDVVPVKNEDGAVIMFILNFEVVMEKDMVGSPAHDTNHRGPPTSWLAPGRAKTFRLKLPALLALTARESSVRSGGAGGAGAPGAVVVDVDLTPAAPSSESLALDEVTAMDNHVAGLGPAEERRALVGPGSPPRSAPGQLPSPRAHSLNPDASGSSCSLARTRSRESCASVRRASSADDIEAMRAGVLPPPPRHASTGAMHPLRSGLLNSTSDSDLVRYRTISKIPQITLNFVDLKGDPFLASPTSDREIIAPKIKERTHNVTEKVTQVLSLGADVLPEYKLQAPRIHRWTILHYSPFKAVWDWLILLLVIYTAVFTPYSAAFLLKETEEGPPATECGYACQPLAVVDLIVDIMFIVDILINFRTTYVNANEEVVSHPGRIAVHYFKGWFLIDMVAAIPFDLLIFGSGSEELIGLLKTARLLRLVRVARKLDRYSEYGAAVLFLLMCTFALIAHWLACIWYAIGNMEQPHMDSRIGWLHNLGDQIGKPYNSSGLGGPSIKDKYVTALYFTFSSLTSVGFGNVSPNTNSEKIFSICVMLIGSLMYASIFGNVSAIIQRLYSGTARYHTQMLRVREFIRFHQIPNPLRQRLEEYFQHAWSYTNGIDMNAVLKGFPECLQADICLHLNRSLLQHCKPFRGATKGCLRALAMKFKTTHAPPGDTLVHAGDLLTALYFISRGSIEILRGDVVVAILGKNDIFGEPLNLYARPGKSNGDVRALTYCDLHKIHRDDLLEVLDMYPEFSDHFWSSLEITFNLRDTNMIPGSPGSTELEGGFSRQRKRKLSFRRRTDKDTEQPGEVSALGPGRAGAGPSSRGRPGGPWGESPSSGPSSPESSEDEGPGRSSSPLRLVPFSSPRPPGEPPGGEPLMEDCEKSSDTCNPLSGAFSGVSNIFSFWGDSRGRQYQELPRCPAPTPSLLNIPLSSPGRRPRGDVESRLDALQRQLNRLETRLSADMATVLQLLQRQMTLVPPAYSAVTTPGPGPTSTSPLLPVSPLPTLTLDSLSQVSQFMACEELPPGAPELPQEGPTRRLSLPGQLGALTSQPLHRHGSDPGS
Chain of Cytochrome P450 2C9 (P11712 whole entry): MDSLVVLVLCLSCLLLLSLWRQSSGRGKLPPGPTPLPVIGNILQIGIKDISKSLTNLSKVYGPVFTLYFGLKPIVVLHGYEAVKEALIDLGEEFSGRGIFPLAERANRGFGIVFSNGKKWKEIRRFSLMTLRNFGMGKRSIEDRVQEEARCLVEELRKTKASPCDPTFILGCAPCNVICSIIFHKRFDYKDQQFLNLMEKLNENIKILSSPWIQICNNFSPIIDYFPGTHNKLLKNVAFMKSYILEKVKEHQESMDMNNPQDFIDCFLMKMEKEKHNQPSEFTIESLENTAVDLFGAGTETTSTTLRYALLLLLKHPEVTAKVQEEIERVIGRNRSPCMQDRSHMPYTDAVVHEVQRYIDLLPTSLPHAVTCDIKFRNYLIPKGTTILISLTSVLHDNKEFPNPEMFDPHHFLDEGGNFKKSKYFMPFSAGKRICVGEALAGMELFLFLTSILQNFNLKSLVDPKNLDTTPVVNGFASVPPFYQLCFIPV
Chain of Cytochrome P450 3A4 (P08684 whole entry): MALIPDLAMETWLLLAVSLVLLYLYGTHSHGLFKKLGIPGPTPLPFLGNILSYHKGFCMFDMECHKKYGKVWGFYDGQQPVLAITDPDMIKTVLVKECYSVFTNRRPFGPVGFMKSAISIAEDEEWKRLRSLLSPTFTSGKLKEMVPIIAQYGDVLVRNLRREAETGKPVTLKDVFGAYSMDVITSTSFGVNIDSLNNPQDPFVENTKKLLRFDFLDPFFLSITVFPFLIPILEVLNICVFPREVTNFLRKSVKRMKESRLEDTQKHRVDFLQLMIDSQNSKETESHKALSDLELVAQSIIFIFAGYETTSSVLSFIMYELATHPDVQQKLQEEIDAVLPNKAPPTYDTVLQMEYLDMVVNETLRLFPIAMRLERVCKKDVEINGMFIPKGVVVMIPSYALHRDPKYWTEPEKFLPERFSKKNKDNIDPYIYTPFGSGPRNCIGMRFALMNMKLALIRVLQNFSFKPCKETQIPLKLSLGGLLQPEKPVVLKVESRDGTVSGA
Chain of Cytochrome P450 2D6 (P10635 whole entry): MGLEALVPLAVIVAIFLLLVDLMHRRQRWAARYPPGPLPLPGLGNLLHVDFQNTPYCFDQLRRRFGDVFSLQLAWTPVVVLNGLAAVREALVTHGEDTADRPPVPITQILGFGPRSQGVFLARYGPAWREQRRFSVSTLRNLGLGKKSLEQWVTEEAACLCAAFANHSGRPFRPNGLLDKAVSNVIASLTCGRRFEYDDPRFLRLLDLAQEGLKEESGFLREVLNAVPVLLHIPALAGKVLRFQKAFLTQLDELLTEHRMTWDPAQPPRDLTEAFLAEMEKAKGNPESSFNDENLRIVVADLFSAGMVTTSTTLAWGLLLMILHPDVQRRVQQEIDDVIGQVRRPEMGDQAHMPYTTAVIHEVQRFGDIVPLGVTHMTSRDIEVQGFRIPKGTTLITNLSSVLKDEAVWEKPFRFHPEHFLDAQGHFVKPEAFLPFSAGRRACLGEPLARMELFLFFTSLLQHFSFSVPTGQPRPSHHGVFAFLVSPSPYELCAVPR
Chain of Prostacyclin receptor (P43119 whole entry): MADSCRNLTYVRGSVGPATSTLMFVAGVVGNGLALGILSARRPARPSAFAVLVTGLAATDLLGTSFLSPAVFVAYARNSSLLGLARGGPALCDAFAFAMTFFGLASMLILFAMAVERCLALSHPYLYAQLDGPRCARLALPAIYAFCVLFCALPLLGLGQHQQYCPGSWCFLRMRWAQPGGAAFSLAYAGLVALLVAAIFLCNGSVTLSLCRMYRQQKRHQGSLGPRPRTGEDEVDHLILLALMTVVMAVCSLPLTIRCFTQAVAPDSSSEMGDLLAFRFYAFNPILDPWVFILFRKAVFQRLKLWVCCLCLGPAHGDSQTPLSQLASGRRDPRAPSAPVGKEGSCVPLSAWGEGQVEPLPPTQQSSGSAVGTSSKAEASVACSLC

SMILES	IC50 [1] [µM]	IC50 [2] [µM]	also measured
C[C@H]1[C@@H](c2ccccc2)OC(=O)N1Cc1cc(C(F)(F)F)ccc1-c1ccccc1CCC(=O)O	11	38	
COC(=O)N(Cc1ccccc1)Cc1cc(C(F)(F)F)ccc1-c1cc(CC(=O)O)ccc1OC	0.008	0.031	inhibition at 10 µM (hERG (KCNH2)): 1.2%; IC50 (Cytochrome P450 2D6): > 30 µM; IC50 (Cytochrome P450 3A4): > 30 µM; IC50 (Cytochrome P450 2C9): > 30 µM; IC50 (Thromboxane A2 receptor): 62.4 µM; IC50 [3]: 12.6 µM
COc1ccc(CC(=O)O)cc1-c1ccc(C(F)(F)F)cc1CNCCc1ccccc1	3.4	11	
COc1ccc(CC(=O)O)cc1-c1ccc(C(F)(F)F)cc1CNC(=O)OCc1ccccc1	0.045	0.238	
COc1ccc(-c2cc(CC(=O)O)ccc2OC)c(CN2C(=O)O[C@H](c3ccccc3)[C@@H]2C)c1	1.3	6.1	
CCN(Cc1cc(C(F)(F)F)ccc1-c1cc(CC(=O)O)ccc1OC)C(=O)OCc1ccccc1			bioavailability [4]: 77%; IC50 (Prostacyclin receptor): 56.2 µM; half-life [5]: 7.4 h; IC50 (Cytochrome P450 2D6): > 30 µM; IC50 (Cytochrome P450 3A4): 18 µM; IC50 (Cytochrome P450 2C9): 18 µM; IC50 (Thromboxane A2 receptor): 23 µM; Activity (Mus musculus): Active; bioavailability [6]: 89%; IC50 [3]: 4 µM; half-life [7]: 8.7 h
CCN(Cc1cc(C(F)(F)F)ccc1-c1cc(CC(=O)O)ccc1OC)C(=O)OCc1cc(F)cc(F)c1	0.003	0.011	
CCN(Cc1cc(C(F)(F)F)ccc1-c1cc(CC(=O)O)ccc1OC)C(=O)OC	0.009	0.016	inhibition at 10 µM (hERG (KCNH2)): 5.9%; IC50 (Cytochrome P450 2D6): > 30 µM; IC50 (Cytochrome P450 3A4): > 30 µM; IC50 (Cytochrome P450 2C9): > 30 µM; IC50 (Thromboxane A2 receptor): 67.4 µM; IC50 [3]: 36.4 µM
COC(=O)N(CCc1ccccc1)Cc1cc(C(F)(F)F)ccc1-c1cc(CC(=O)O)ccc1OC	0.024	0.062	
C[C@H]1[C@@H](c2ccccc2)OC(=O)N1Cc1cc(C(F)(F)F)ccc1-c1cccc(CCC(=O)O)c1	9.8	75	
C[C@H]1[C@@H](c2ccccc2)OC(=O)N1Cc1cc(F)ccc1-c1ccc(CC(=O)O)cc1	0.36	1.8	
CCN(Cc1cc(C(F)(F)F)ccc1-c1cc(CC(=O)O)ccc1OC)C(=O)OCc1ccccc1Cl	0.003	0.011	
COc1ccc(CC(=O)O)cc1-c1ccc(C(F)(F)F)cc1CN1C(=O)O[C@H](c2ccccc2)[C@@H]1C	0.18	4.5	IC50 (Cytochrome P450 2D6): > 30 µM; IC50 (Cytochrome P450 3A4): > 30 µM; IC50 (Cytochrome P450 2C9): > 30 µM; IC50 (Thromboxane A2 receptor): 63.7 µM; IC50 [3]: 31.3 µM
C[C@H]1[C@@H](c2ccccc2)OC(=O)N1Cc1cc(C(F)(F)F)ccc1-c1cccc(CC(=O)O)c1	0.34	3	
COc1ccc(CC(=O)O)cc1-c1ccc(C(F)(F)F)cc1CN(C(=O)OCc1ccccc1)C1CCCC1	0.011	0.053	
C[C@H]1[C@@H](c2ccccc2)OC(=O)N1Cc1cc(C(F)(F)F)ccc1-c1cccc(C(=O)O)c1	27	91	
CCN(Cc1cc(C(F)(F)F)ccc1-c1cc(CC(=O)O)ccc1OC)C(=O)OCc1ccc(Cl)cc1	0.003	0.007	IC50 (Prostacyclin receptor): 33 µM; inhibition at 10 µM (hERG (KCNH2)): 22%; IC50 (Cytochrome P450 2D6): > 30 µM; IC50 (Cytochrome P450 3A4): 21 µM; IC50 (Cytochrome P450 2C9): 18 µM; IC50 (Thromboxane A2 receptor): 11.3 µM; IC50 [3]: 4 µM
COc1ccc(CC(=O)O)cc1-c1ccc(C(F)(F)F)cc1CN(C)C(=O)OCc1ccccc1	0.004	0.018	
C[C@H]1[C@@H](c2ccccc2)OC(=O)N1Cc1cc(C(F)(F)F)ccc1-c1ccccc1CC(=O)O	41	62	
CCN(Cc1cc(C(F)(F)F)ccc1-c1cc(CC(=O)O)ccc1OC)C(=O)OCc1cccc(Cl)c1	0.002	0.01	
COc1ccc(CC(=O)O)cc1-c1ccc(F)cc1CN1C(=O)O[C@H](c2ccccc2)[C@@H]1C	0.36	1.3	
COc1ccc(CC(=O)O)cc1-c1ccccc1CN1C(=O)O[C@H](c2ccccc2)[C@@H]1C	0.88	2	
